Assay results reported in ChEMBL document CHEMBL4610115, “Azidothymidine "Clicked" into 1,2,3-Triazoles: First Report on Carbonic Anhydrase-Telomerase Dual-Hybrid Inhibitors” (J Med Chem, 2020).
Activity calls are given as the source filed them. No cut-off for these calls is given here.

Columns and labels:
Carbonic anhydrase 9 = Carbonic anhydrase 9 (Homo sapiens, UniProt Q16790); experiment: Inhibition of human CA9 pre-incubated for 15 mins by stopped flow CO2 hydrase assay
HT-29 = experiment: Effect on telomerase mRNA expression in human HT-29 cells at 20 uM incubated for 48 hrs by real-time RT-PCR analysis; type: ADME, cell-based; conditions: ht-29, 48 h
Outline: (§1)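 PC3 and HT-29 cells were grown in RPMI-1640 with 10% FBS at 37 °C under 5% CO2, after mycoplasma testing. Cells were exposed to a final 20 μM for 48 h. hTERT mRNA was measured and normalized to 18S RNA, with standard curves from serial cDNA dilutions (1:40–1:320). Runs were done in quadruplicate; results are mean ± SEM, compared by Student's t-test.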

[1] = target: Telomerase reverse transcriptase (Homo sapiens) (UniProt O14746); experiment: Inhibition of telomerase in human PC3 cells at 20 uM incubated for 48 hrs by TRAP assay; type: cell-based; conditions: PC-3
Outline: (§2)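 Mycoplasma-tested PC3 or HT-29 cells in RPMI-1640/10% FBS were exposed to a final 20 μM for 48 h. Cells were lysed in CHAPS/glycerol Tris buffer (pH 7.5), and 5 μg extract protein was used for TS-primer elongation (30 min, 37 °C) followed by CX-primer/Taq PCR for 30 cycles. Products were run on 12% nondenaturing PAGE with SYBR Green I densitometry. Quadruplicate; mean ± SEM; t-test.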

PC-3 = experiment: Effect on telomerase mRNA expression in human PC3 cells at 20 uM incubated for 48 hrs by real-time RT-PCR analysis; type: ADME, cell-based; conditions: pc-3, 48 h; outline: as §1
[2] = target: Telomerase reverse transcriptase (Homo sapiens) (UniProt O14746); experiment: Inhibition of telomerase in human HT-29 cells at 20 uM incubated for 48 hrs by TRAP assay; type: cell-based; outline: as §2

Chain of Telomerase reverse transcriptase (Homo sapiens) (O14746 whole entry): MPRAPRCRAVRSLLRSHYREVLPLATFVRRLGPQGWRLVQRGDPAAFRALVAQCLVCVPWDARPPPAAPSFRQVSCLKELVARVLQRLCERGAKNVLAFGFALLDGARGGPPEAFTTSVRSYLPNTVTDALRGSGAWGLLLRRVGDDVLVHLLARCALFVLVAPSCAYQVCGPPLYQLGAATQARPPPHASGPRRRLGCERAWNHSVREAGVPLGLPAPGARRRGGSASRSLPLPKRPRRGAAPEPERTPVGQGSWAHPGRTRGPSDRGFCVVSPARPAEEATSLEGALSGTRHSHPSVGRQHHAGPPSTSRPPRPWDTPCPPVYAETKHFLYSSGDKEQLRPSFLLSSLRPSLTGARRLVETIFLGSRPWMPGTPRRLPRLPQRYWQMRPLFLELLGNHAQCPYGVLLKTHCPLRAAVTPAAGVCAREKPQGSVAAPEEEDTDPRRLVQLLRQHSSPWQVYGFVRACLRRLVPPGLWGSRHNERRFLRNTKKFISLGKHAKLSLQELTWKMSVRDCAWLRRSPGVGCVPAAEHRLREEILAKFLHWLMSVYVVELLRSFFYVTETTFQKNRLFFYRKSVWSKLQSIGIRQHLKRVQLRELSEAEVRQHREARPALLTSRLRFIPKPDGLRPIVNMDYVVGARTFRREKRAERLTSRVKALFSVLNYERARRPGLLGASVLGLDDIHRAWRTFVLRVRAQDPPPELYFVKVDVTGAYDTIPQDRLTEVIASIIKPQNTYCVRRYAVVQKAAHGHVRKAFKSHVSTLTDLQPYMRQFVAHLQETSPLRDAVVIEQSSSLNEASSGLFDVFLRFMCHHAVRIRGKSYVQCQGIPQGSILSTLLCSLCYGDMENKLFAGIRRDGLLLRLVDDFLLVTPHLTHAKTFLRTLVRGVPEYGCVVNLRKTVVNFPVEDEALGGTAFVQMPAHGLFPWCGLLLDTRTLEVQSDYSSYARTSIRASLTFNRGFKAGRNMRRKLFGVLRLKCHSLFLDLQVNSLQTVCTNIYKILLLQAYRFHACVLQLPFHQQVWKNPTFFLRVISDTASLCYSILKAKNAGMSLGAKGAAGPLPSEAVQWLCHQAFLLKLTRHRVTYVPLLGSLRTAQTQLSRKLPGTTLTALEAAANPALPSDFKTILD

Row | Ki (Carbonic anhydrase 9) [nM] | inhibition [1] | inhibition [2] | SMILES | Activity (HT-29) | Activity (PC-3)
1 | 240 | – | – | Cc1cn([C@H]2C[C@H](n3cc(COC(=O)c4ccc(Cl)c(S(N)(=O)=O)c4)nn3)[C@@H](CO)O2)c(=O)[nH]c1=O | – | –
2 | – | inactive | inactive | Cc1cn([C@H]2C[C@H](n3cc(COC(=O)c4ccc(S(N)(=O)=O)cc4)nn3)[C@@H](CO)O2)c(=O)[nH]c1=O | Non-Toxic | Non-Toxic

Continued, molecule first:

Row | SMILES | Ki (Carbonic anhydrase 9) [nM] | inhibition [1] | inhibition [2] | Activity (HT-29) | Activity (PC-3)
3 | Cc1cn([C@H]2C[C@H](n3cc(COc4ccc(S(N)(=O)=O)cc4)nn3)[C@@H](CO)O2)c(=O)[nH]c1=O | – | Active | Active | Non-Toxic | Non-Toxic
4 | Cc1cn([C@H]2C[C@H](n3cc(C[Se]c4ccc(NC(=S)Nc5cccc(S(N)(=O)=O)c5)cc4)nn3)[C@@H](CO)O2)c(=O)[nH]c1=O | – | Active | Active | Non-Toxic | Non-Toxic
5 | Cc1cn([C@H]2C[C@H](n3cc(CNC(=O)c4ccc(S(N)(=O)=O)cc4)nn3)[C@@H](CO)O2)c(=O)[nH]c1=O | – | inactive | inactive | Non-Toxic | Non-Toxic
